How the values were obtained:
[1] = molecular target: T1, Human immunodeficiency virus type 1 protease (Human immunodeficiency virus 1, UniProt Q72874); assay: Inhibitory activity of the Compound was tested against HIV protease enzyme.
Procedure, shortened: (§1)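 HIV-1 protease from the BRU strain was expressed in a microbial host. Activity was followed as hydrolysis of the octapeptide substrate VSQN-β-naphthylalanine-PIV, using a modified version of Heimbach's method.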

[2] = molecular target: T1, Human immunodeficiency virus type 1 protease; assay: Binding affinity against HIV protease enzyme.(by Dixon analysis); procedure, shortened: as §1
[3] = molecular target: T1, Human immunodeficiency virus type 1 protease; assay: Binding affinity against HIV Protease enzyme.(by Dixon analysis); procedure, shortened: as §1
[4] = molecular target: T1, Human immunodeficiency virus type 1 protease; assay: Inhibitory activity of the Compound was tested against HIV protease enzyme.(value reported by Roche group)
[5] = molecular target: T1, Human immunodeficiency virus type 1 protease; assay: (§2) Inhibitory activity of the Compound was tested against HIV protease enzyme
Procedure, shortened: (§3)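 HIV-1 protease (BRU strain), microbially expressed; activity followed as hydrolysis of the octapeptide substrate VSQN-β-naphthylalanine-PIV, using a modified literature method.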

[6] = molecular target: T1, Human immunodeficiency virus type 1 protease; assay: Inhibitory activity of the Compound was tested against HIV protease enzyme.(value reported by Rich etal)
[7] = molecular target: T1, Human immunodeficiency virus type 1 protease; assay: as §2; procedure, shortened: as §3; remark: listed apart in the source

Compound: CC(C)(C)NC(=O)[C@@H]1CCCN1C(=O)C(=O)[C@H](Cc1ccccc1)NC(=O)[C@H](CC(N)=O)NC(=O)OCc1ccccc1
- IC50 [1]: 20 nM

Compound: CC(C)(C)NC(=O)[C@@H]1CCCN1C(=O)[C@H](O)[C@H](Cc1ccccc1)NC(=O)[C@H](CC(N)=O)NC(=O)OCc1ccccc1
- IC50 [1]: 3100 nM

Compound: CC(C)(C)NC(=O)[C@@H]1CCCN1C(=O)[C@@H](O)[C@H](Cc1ccccc1)NC(=O)[C@H](CC(N)=O)NC(=O)c1ccc2ccccc2n1
- IC50 [1]: 1.1 nM
- Ki [2]: 0.9 nM

Compound: CC(C)(C)NC(=O)[C@@H]1CCCN1C(=O)C(=O)[C@H](Cc1ccccc1)NC(=O)OCc1ccccc1
- IC50 [1]: 600 nM

Compound: CC(C)(C)NC(=O)[C@@H]1CCCN1C(=O)[C@@H](O)[C@H](Cc1ccccc1)NC(=O)[C@H](CC(N)=O)NC(=O)OCc1ccccc1
- IC50 [1]: 7.4 nM
- Ki [3]: 4 nM

Compound: CC(C)(C)NC(=O)[C@@H]1CCCN1C(=O)[C@@H](O)[C@H](Cc1ccccc1)NC(=O)OCc1ccccc1
- IC50 [1]: 460 nM

Compound: CC(C)[C@H](NC(=O)OCc1ccccc1)C(=O)N[C@@H](Cc1ccccc1)[C@H](O)C(=O)N1CCC[C@H]1C(=O)NC(C)(C)C
- IC50 [1]: 4.3 nM

Compound: CC(C)(C)NC(=O)[C@@H]1CC2CCCCC2CN1C[C@@H](O)[C@H](Cc1ccccc1)NC(=O)[C@H](CC(N)=O)NC(=O)OCc1ccccc1 (stereo not given in full)
- IC50 [4]: < 2.7 nM

Compound: CC(C)[C@H](NC(=O)COc1cccc2ccccc12)C(=O)N[C@@H](Cc1ccccc1)[C@H](O)C(=O)N1CCC[C@H]1C(=O)NC(C)(C)C
- IC50 [1]: 1.9 nM

Compound: CC(C)(C)NC(=O)[C@@H]1C[C@@H]2CCCC[C@@H]2CN1C(=O)[C@@H](O)[C@H](Cc1ccccc1)NC(=O)[C@H](CC(N)=O)NC(=O)OCc1ccccc1
- IC50 [1]: 84 nM

Compound: CC(C)(C)NC(=O)[C@@H]1CCCN1C[C@@H](O)[C@H](Cc1ccccc1)NC(=O)[C@H](CC(N)=O)NC(=O)OCc1ccccc1
- IC50 [4]: 210 nM

Compound: CC[C@H](C)[C@H](NC(=O)[C@@H]1CCCN1C(=O)[C@@H](O)[C@H](Cc1ccccc1)NC(=O)[C@@H](CC(N)=O)NC(=O)OCc1ccccc1)C(=O)N[C@H](C(=O)OC)C(C)C
- IC50 [1]: 3.1 nM

Compound: CC(C)(C)NC(=O)[C@@H]1CCCN1C(=O)[C@@H](O)[C@H](Cc1ccccc1)NC(=O)[C@H](CC(N)=O)NC(=O)COc1cccc2ccccc12
- IC50 [1]: 0.58 nM
- Ki [3]: 0.4 nM

Compound: CC(C)(C)NC(=O)[C@@H]1CCCCN1C(=O)[C@@H](O)[C@H](Cc1ccccc1)NC(=O)[C@H](CC(N)=O)NC(=O)OCc1ccccc1
- IC50 [1]: 26 nM

Compound: CC[C@H](C)[C@H](NC(=O)[C@@H]1CCCN1C(=O)[C@H](O)[C@H](Cc1ccccc1)NC(=O)[C@H](CC(N)=O)NC(=O)OCc1ccccc1)C(=O)N[C@H](C(=O)OC)C(C)C
- IC50 [1]: 25 nM

Compound: CC(C)(C)NC(=O)[C@@H]1CCCCN1C[C@@H](O)[C@H](Cc1ccccc1)NC(=O)[C@H](CC(N)=O)NC(=O)OCc1ccccc1
- IC50 [4]: 18 nM

Compound: CC(C)(C)OC(=O)[C@@H]1CCCN1C[C@H](O)[C@H](Cc1ccccc1)NC(=O)[C@H](CC(N)=O)NC(=O)OCc1ccccc1
- IC50 [5]: 180 nM
- IC50 [6]: 450 nM
- IC50 [7]: 130 nM

Compound: CC(C)(C)NC(=O)[C@@H]1C[C@@H]2CCCC[C@@H]2CN1C(=O)[C@@H](O)[C@H](Cc1ccccc1)NC(=O)[C@H](CC(N)=O)NC(=O)c1ccc2ccccc2n1
- IC50 [1]: 27 nM

Compound: CC(C)(C)NC(=O)[C@@H]1CCCN1C(=O)[C@@H](O)[C@H](Cc1ccccc1)NC(=O)[C@H](CC(N)=O)NC(=O)COc1ccc2ccccc2c1
- IC50 [1]: 1.3 nM

Compound: CC(C)(C)OC(=O)[C@@H]1CCCN1C[C@@H](O)[C@H](Cc1ccccc1)NC(=O)OCc1ccccc1
- IC50 [4]: 6500 nM
